Only some compounds are listed: those with a hit (about 1.3% of all), similar ones and a draw of the others.
Casp6 inh: blocks human caspase-6 cleavage activity. 350,000 compounds, 0.53% hits. inhibition, % at 12.5 µM. P55212. purified caspase-6, Z-VEID-R110 cleavage fluorescence. AID 686996;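 active = mean inhibition across replicates at least about 35%, with every replicate also reaching that limit, limit read from the data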;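 also: 0% = median of neutral control wells and 100% = no fluorescence left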
LEDGF integ inh: blocks HIV-1 LEDGF/p75-dependent DNA integration | TR-FRET IN-LEDGF/p75 DNA integration, Eu/Cy5 | inhibition, % at 3.7 µM | 370,000 compounds, 0.64% hits;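 active = inhibition above the screen-wide mean plus 3 SD, cut at about 13% in these data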;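 also: signal is the Cy5 over europium emission ratio at 671 and 618 nm; 0% = plate median of compound wells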
UCH37 DUB inh: inhibitors of human deubiquitinating enzyme UCH37; purified proteasome/UCH37, Ub-AMC cleavage fluorescence; inhibition, % (test concentration not listed); 330,000 compounds, 0.33% hits; AID 588478;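 active = mean inhibition over replicate wells above about 20%, limit read from the data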;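 also: 0% = compound-free wells with enzyme and 100% = wells lacking proteasome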
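Material: Human UCH37 enzyme supplied as purified proteasome complex | Schedule: 30 min preincubation with enzyme, 25 min cleavage at room temperature | Detection: AMC fluorescence 355/460 nm | Measure: % inhibition of Ub-AMC cleavage fluorescence | Controls: Wells without proteasome as full block, compound-free enzyme plus substrate as uninhibited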
TDP2 absorb: blocks human TDP2 phosphodiesterase activity | inhibition, % at 12.8 µM | 370,000 compounds, 0.34% hits | recombinant TDP2, T5PNP hydrolysis, p-nitrophenol absorbance 415 nm | AID 720702 | O95551;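 active = inhibition above the mean of all tested compounds plus 3 SD, set per campaign, cut at about 25% in these data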;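 also: 0% = DMSO with enzyme and 100% = buffer with substrate but no TDP2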
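test system = human TDP2 enzyme | input = TDP2 enzyme at 120 nM final | medium = 50 mM Tris-HCl pH 7.5 with Mg2+, KCl, DTT, BSA | also added = T5PNP substrate, 5 mM | times = 2 h at 37 °C | technique = epi absorbance | benchmarks = high control without enzyme, low control DMSO plus TDP2 | replication = each compound tested once, singlicate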
NSD2 inh: inhibitors of human histone methyltransferase NSD2; inhibition, % at 12.5 µM; 310,000 compounds, 0.54% hits; O96028; NSD2 peptide methylation, AlphaScreen, 120 min; AID 743445; in the data active = inhibition above about 50%
Target sequence (O96028 whole entry, looked up): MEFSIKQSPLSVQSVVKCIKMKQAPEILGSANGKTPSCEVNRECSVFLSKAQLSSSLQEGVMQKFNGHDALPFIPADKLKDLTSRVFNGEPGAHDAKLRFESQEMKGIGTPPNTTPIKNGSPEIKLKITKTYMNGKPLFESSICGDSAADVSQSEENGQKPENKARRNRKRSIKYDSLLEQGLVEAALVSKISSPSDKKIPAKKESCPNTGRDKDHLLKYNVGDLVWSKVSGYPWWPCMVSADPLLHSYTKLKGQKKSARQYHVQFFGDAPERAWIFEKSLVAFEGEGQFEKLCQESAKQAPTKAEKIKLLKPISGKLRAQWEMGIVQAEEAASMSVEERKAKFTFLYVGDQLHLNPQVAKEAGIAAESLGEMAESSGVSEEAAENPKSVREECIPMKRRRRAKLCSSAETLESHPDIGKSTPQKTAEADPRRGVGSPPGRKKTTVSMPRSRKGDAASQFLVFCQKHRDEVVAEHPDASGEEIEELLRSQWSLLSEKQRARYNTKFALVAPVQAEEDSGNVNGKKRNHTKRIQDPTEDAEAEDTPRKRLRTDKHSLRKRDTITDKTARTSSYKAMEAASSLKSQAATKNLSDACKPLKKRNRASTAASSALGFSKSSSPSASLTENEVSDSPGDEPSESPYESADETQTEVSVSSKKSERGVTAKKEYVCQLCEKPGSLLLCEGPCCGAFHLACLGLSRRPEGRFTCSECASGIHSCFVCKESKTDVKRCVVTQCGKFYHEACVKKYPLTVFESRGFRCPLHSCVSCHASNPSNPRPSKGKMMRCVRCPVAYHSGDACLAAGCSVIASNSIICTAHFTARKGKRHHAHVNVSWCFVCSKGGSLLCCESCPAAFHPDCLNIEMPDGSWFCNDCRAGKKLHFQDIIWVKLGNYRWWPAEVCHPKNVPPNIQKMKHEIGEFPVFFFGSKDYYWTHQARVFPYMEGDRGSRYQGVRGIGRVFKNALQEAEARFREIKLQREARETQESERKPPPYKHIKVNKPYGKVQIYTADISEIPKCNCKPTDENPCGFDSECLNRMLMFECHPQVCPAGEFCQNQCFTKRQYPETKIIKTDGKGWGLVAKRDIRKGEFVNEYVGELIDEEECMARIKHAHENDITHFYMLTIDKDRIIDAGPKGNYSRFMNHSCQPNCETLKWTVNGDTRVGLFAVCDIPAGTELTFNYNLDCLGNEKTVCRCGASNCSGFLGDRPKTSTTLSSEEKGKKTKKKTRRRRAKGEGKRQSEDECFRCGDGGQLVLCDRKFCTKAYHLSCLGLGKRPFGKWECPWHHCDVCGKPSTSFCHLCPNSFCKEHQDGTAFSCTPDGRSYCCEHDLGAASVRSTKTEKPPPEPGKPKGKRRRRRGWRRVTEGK
TDP2 confirm: human TDP2 inhibition, confirmation. 1,100 compounds, 22% hits. inhibition, % at 12.8 µM. recombinant human TDP2, absorbance read-out. shares compounds with TDP2 absorb; in the data active = inhibition above about 25%;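 also: 0% = vehicle with enzyme and 100% = no enzyme buffer only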
The depositor's hits bear a star; i = inactive; . = not tested or not shown.

SMILES	Casp6 inh	LEDGF integ inh	UCH37 DUB inh	TDP2 absorb	NSD2 inh	TDP2 confirm
CC(=NNC(=O)c1ccco1)c1cc(Cl)sc1Cl	.	.	6.3	.	.	.
CC(=O)C(Cc1ccccc1)NC(=O)CN1CCc2ccccc2C1 (configuration not stated)	-96.5	-5.8	1.1	12.5	-2.6	.
COc1ccc2nc(NC(=O)CN3C(=O)NC4(CCCC4)C3=O)sc2c1	3.1	-2.6	1.0	63.2*	1.6	-0.5
COc1cc(C=NNC(=O)c2nonc2C)ccc1O	.	.	0.3	.	.	.
Cc1ccc(S(=O)(=O)N(C)CC(=O)Nc2cccc(C)n2)cc1	.	-1.2	-1.4	80.0*	25.4	7.0
COC(=O)c1c(Cl)c2n3ccccc3c(C)c(-c3ccccc3)c-2c1C(=O)OC	19.0	4.1	3.9	32.0*	11.7	2.8
O=c1cc(NN=Cc2ccccc2)[nH]c(=O)[nH]1	.	.	12.5	.	.	.
O=C(c1ccco1)[C@@H]1[C@@H]2C(=O)N(c3ccc(F)cc3)C(=O)[C@@H]2C2c3ccccc3C=CN21 (some centres not stated)	.	11.0	.	29.0*	17.6	17.4
O=C(O)c1ccccc1-c1c2cc(I)c(=O)c(I)c-2oc2c(I)c(O)c(I)cc12	-226.3	-12.0	10.7	28.4*	.	40.4*
CCOC(=O)[C@]12CCC=C1N(Cc1ccc(Cl)cc1Cl)C(=O)[C@H](CC(=O)NCCC(C)C)C2	0.3	-3.4	.	-6.0	.	.
c1cc(N2CCCCC2)nc(N2CCCCC2)n1	-6.6	3.1	2.5	-3.6	-0.7	.
COc1ccc2ccc3c(c2c1)N=C[C@]1(O3)N(C)c2ccccc2C1(C)C	3.3	7.3	-8.3	41.2*	-4.7	0.2
COc1ccc(Br)cc1C=NNc1ccc(S(=O)(=O)Nc2ccccc2C(=O)O)cc1[N+](=O)[O-]	.	.	11.7	.	.	.
Cn1cccc1-c1cc(C(=O)NN=Cc2ccc(F)cc2)[nH]n1	.	.	3.1	.	.	.
CCN(CC)CCNC(=O)c1c(O)c2cc(OC)c(OC)cc2[nH]c1=O	.	3.4	-57.3	24.6*	-1.6	4.8
Cc1ccc2c(C)nc(N=C(N)NC(=O)N3c4ccccc4Sc4ccccc43)nc2c1	.	.	2.5	.	.	.
COc1ccc(-n2c(NC(=O)c3ccco3)c(C#N)c3nc4ccccc4nc32)cc1	.	6.7	-109.2	60.2*	-3.3	67.5*
O=C(NC(=S)Nc1ccccc1Cl)c1cncc(Br)c1	-2.5	0.1	2.3	27.3*	2.9	-3.8
CC(=O)Nc1ccc(NC2=C(Cl)C(=O)c3ccccc3C2=O)cc1	-0.9	3.3	11.7	13.2	-6.8	.
O=C1c2ccccc2C(=O)C12OC2c1cccc2ccccc12 (configuration not stated)	33.1	11.2	23.9*	73.5*	101.4*	75.8*
Nc1ncnc2oc(-c3ccco3)c(-c3ccco3)c12	.	86.0*	-99.6	26.7*	.	-1.0
COc1c(F)c(F)cc2c(=O)c(C(=O)O)cn(C3CC3)c12	-1.0	-2.6	3.1	25.7*	-1.4	1.1
O=[N+]([O-])c1cccc(C=NNc2cc(Cl)nc(-c3ccccc3)n2)c1	.	.	9.8	.	.	.
O=C(NCc1cccnc1)c1ccc2c(c1)N(Cc1ccccc1)CCS2	-0.8	-1.9	i	24.9*	-0.1	-3.4
CC(=O)Nc1ccc(NCN2C(=O)C3C4CCC(C4)C3C2=O)cc1 (configuration not stated)	.	11.6	1.3	31.7*	-0.1	8.0
SMILES	Casp6 inh	LEDGF integ inh	UCH37 DUB inh	TDP2 absorb	NSD2 inh	TDP2 confirm
FC(F)(F)c1ccc(C=NN2CCN(Cc3cccc4ccccc34)CC2)cc1	.	.	2.6	.	.	.
CCN1CCN(C2=C(NS(=O)(=O)c3ccccc3)C(=O)c3ccccc3C2=O)CC1	47.7*	3.3	11.6	28.0*	56.7*	15.5
Cc1ccc(S(=O)(=O)c2c[nH]c3cc4c(cc3c2=O)OCO4)cc1	-2.9	-2.2	-6.2	26.1*	.	-7.9
CN1CCN(CC(=O)NC(=O)NC2CCCCC2)CC1	-0.3	0.8	-0.3	14.8	-3.1	.
O=C(NN=Cc1cccnc1)c1ccc2c(c1)OCO2	.	.	0.3	.	.	.
Cc1ccc(C(=O)N/N=C\c2cccc(OC(=O)c3cccc(F)c3)c2)cn1	2.7	1.4	.	-6.1	-6.3	.
CCOc1cc(/C=C\c2nc(O)c([N+](=O)[O-])c(=O)[nH]2)ccc1OC(C)C	1.4	-4.8	16.3	24.8*	-0.5	2.4
O=C(CC=NOCc1ccc(F)cc1Cl)c1cnc(-c2ccccc2)s1	.	.	0.1	.	.	.
COC(=O)[C@]1(C)N[C@H](CN(C)C(=O)Nc2ccc(OC)cc2)[C@@H]2C(=O)N(C)C(=O)[C@@H]21	0.2	-2.2	4.9	48.4*	.	5.5
COc1ccc(Br)cc1CNC(=O)CCNC(=O)Cn1ccc2ccccc2c1=O	-1.3	-0.7	0.6	-1.1	-0.8	.
COC(=O)C1=C(C(C)=O)C(c2ccc(C(=O)OC)cc2)n2nnnc2N1 (configuration not stated)	.	9.5	8.5	34.4*	0.8	3.5
COC(=O)C1CSC(C)(C)C(=O)N1 (configuration not stated)	0.1	0.0	-1.5	9.8	-0.3	.
NC(=NOC(=O)CCCc1ccccc1)c1ccc([N+](=O)[O-])cc1	.	.	2.7	.	.	.
CCOC(=O)COc1ccccc1C=NNc1nnc2c3ccccc3n(C)c2n1	.	.	2.5	.	.	.
COC(=O)c1cccc(-c2ccc(C=NN3C(=O)C4C5C=CC(C6CC56)C4C3=O)o2)c1 (configuration not stated)	.	.	0.2	.	.	.
CCC(C)(C)NC(=O)C(c1cccc(OC)c1OC)N(CCC(C)C)C(=O)CCC(=O)Nc1cc(C)on1 (configuration not stated)	2.7	-6.0	1.0	-0.8	0.0	.
COc1cccc(N(CC(=O)NC2CCCCC2)C(=O)CCC(=O)Nc2nccs2)c1	0.8	2.1	1.6	28.7*	-6.9	4.2
O=C(O)c1ccc(NC2=C(n3nnc4ccccc43)C(=O)c3ccccc3C2=O)cc1	82.6*	13.1	.	34.4*	.	41.1*
O=C1C(NS(=O)(=O)c2cccs2)=C(N2CCN(Cc3ccccc3)CC2)C(=O)c2ccccc21	16.5	0.6	4.6	39.6*	32.8	9.3
COc1ccc2c(c1)CCc1sc(NC(=O)c3ccco3)nc1-2	.	.	0.2	.	.	.
CC(=NNC(=O)c1ccco1)c1ccc(NC(=O)c2cccs2)cc1	.	.	-1.6	.	.	.
CCOC(=O)N1CCN(C2=C(NS(=O)(=O)c3ccccc3)C(=O)c3ccccc3C2=O)CC1	5.9	21.6*	8.0	64.3*	41.0	11.1
O=C(/C=C/c1cccc([N+](=O)[O-])c1)NCCN1C(=O)S/C(=C\c2cccnc2)C1=O	-1.4	0.6	8.4	24.6*	-5.8	-2.9
O=C(Nc1ccon1)C12CC3CC(C1)CC(n1cnc([N+](=O)[O-])n1)(C3)C2	-1.8	4.6	0.5	-10.0	0.4	.
CC(=NNc1ccccc1)C(=NO)C(=O)Nc1ccccc1	.	.	4.8	.	.	.
COc1ccccc1-c1cc(C(=O)NN=Cc2cn(C)nc2C)c2ccccc2n1	.	.	6.4	.	.	.

Screening data as filed in PubChem.
